Measured values published in ChEMBL document CHEMBL1127461, “Synthesis of new acyclic pyrimidine nucleoside analogs as potential antiviral drugs” (J Med Chem, 1994).

Experiments:
Human alphaherpesvirus 1 [1] = assay: In Vitro antiviral activity against HSV-1 at 5 ug/mL concentration; assay type: functional
Summary of the method: (§1)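 Mouse embryo cell cultures infected with HSV-1 were exposed to compound at 0.05, 0.5, 5, 50 and 500 μg/mL for 3 days. Infected cultures were then inspected macro- and microscopically, and reduction or inhibition of virus-induced cell destruction was scored. Aciclovir, 5-ethyldeoxyuridine and PMEG served as reference drugs.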

[2] = In Vitro cytotoxicity […] at 500 ug/mL concentration; assay type: organism-based
Summary of the method: (§2)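 Uninfected mouse embryo cell cultures were exposed to compound at 0.05, 0.5, 5, 50 and 500 μg/mL for 3 days. Cultures were then examined macro- and microscopically, and growth inhibition or disruption of the cells was taken as cytotoxicity.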

[3] = In Vitro cytotoxicity against HSV-1 at 5 ug/mL concentration; assay type: organism-based; conditions: human alphaherpesvirus 1, in vitro; summary of the method: as §2
Human alphaherpesvirus 1 [4] = assay: In Vitro antiviral activity against HSV-1 at 500 ug/mL concentration; assay type: functional; summary of the method: as §1
Human alphaherpesvirus 1 [5] = assay: In Vitro antiviral activity against HSV-1 at 50 ug/mL concentration; assay type: functional; summary of the method: as §1
Human alphaherpesvirus 1 [6] = assay: In Vitro antiviral activity against HSV-1 at 0.5 ug/mL concentration; assay type: functional; summary of the method: as §1
[7] = In Vitro cytotoxicity […] at 50 ug/mL concentration; assay type: organism-based; summary of the method: as §2
Human alphaherpesvirus 1 [8] = assay: In Vitro antiviral activity against HSV-1 at 0.05 ug/mL concentration; assay type: functional; summary of the method: as §1

SMILES	inhibition at 5 µg/mL (Human alphaherpesvirus 1 [1]) [%]	inhibition at 500 ug/mL [2] [%]	inhibition at 5 ug/mL [3] [%]	inhibition at 500 µg/mL (Human alphaherpesvirus 1 [4]) [%]	inhibition at 50 µg/mL (Human alphaherpesvirus 1 [5]) [%]	inhibition at 0.5 µg/mL (Human alphaherpesvirus 1 [6]) [%]	inhibition at 50 ug/mL [7] [%]	inhibition at 0.05 µg/mL (Human alphaherpesvirus 1 [8]) [%]
O=[N+]([O-])c1c(O)nc(O)nc1NCCCCO	0	0	0	0	0	0	0	0
Nc1nc(O)c([N+](=O)[O-])c(NCCCCO)n1	0	100	0	0	0	0	0	0
Nc1nc(O)c([N+](=O)[O-])c(NCCOCP(=O)(O)O)n1	0	0	0	0	0	0	0	0
OCCCCNc1cc(O)nc(O)n1	0	25	0	0	0	0	0	0
Nc1nc(Cl)cc(NCCCCO)n1	0	50	0	0	0	0	0	0
Nc1nc(O)c(N)c(NCCOCP(=O)(O)O)n1	100	75	–	–	–	100	–	50
Nc1nc(O)c2ncn(COCCP(=O)(O)O)c2n1	–	–	–	–	–	100	–	100
Nc1nc(O)cc(NCCCCO)n1	0	0	0	0	0	0	0	0
OCCCCNc1nc(O)nc(O)c1I	0	100	0	0	0	0	100	0
Nc1nc2c(ncn2COCCO)c(=O)[nH]1 [ACYCLOVIR]	100	0	0	100	100	100	0	100
CCc1cn([C@H]2C[C@H](O)[C@@H](CO)O2)c(=O)[nH]c1=O [EDOXUDINE]	100	0	0	100	100	25	0	0
